Reference: ChEMBL document CHEMBL4715738, “In Vitro Antibacterial Activity of Curcumin-Polymyxin B Combinations against Multidrug-Resistant Bacteria Associated with Traumatic Wound Infections” (J Nat Prod, 2016)
In brackets after ≈: the same amount, converted by molar mass.

Columns and labels:
[1] = test system: Acinetobacter baumannii; assay: Antibacterial activity against Acinetobacter baumannii NCTC 19606 assessed as reduction in bacterial growth incubated for 24 hrs; format: functional
[2] = test system: Acinetobacter baumannii; assay: Antibacterial activity against Acinetobacter baumannii AB12 harboring OXA-23 assessed as reduction in bacterial growth incubated for 24 hrs; format: functional
[3] = test system: Staphylococcus aureus; assay: Antibacterial activity against methicillin-resistant Staphylococcus aureus NCTC 12493 assessed as reduction in bacterial growth incubated for 24 hrs; format: functional
[4] = test system: Pseudomonas aeruginosa; assay: Antibacterial activity against Pseudomonas aeruginosa PAO1 assessed as reduction in bacterial growth incubated for 24 hrs; format: functional
[5] = test system: Escherichia coli; assay: Antibacterial activity against Escherichia coli EC2 harboring CTX-M-15 assessed as reduction in bacterial growth incubated for 24 hrs; format: functional
[6] = test system: Streptococcus pyogenes; assay: Antibacterial activity against Streptococcus pyogenes SPY3 assessed as reduction in bacterial growth incubated for 24 hrs; format: functional
[7] = test system: Acinetobacter baumannii; assay: Antibacterial activity against Acinetobacter baumannii AB14 harboring OXA-23 clone 1 assessed as reduction in bacterial growth incubated for 24 hrs; format: functional
[8] = test system: Escherichia coli; assay: Synergistic antibacterial activity against Escherichia coli EC204 harboring NDM-1 assessed as fractional inhibitory concentration index measured after 24 hrs in presence of curcumin by checkerboard assay; format: functional
Outline: (§1)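 FICI was derived from checkerboard MICs. Synergy was defined as FICI ≤ 0.5 and additive as FICI > 0.5−4.0. Where an MIC was not reached, the dilution above the maximum dose was used in the FICI calculation. Experiments were run in triplicate and reported as means.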

[9] = test system: Stenotrophomonas maltophilia; assay: Antibacterial activity against Stenotrophomonas maltophilia SMS01 assessed as reduction in bacterial growth incubated for 24 hrs; format: functional
[10] = test system: Streptococcus pyogenes; assay: Antibacterial activity against Streptococcus pyogenes SPY1 assessed as reduction in bacterial growth incubated for 24 hrs; format: functional
[11] = test system: Pseudomonas aeruginosa; assay: Synergistic antibacterial activity against Pseudomonas aeruginosa PA30 harboring VIM-2 assessed as fractional inhibitory concentration index measured after 24 hrs in presence of curcumin by checkerboard assay; format: functional; outline: as §1
[12] = test system: Pseudomonas aeruginosa; assay: Antibacterial activity against Pseudomonas aeruginosa PA30 harboring VIM-2 assessed as reduction in bacterial growth incubated for 24 hrs; format: functional
[13] = test system: Stenotrophomonas maltophilia; assay: Antibacterial activity against Stenotrophomonas maltophilia NCTC 10258 assessed as reduction in bacterial growth incubated for 24 hrs; format: functional
[14] = test system: Enterococcus faecium; assay: Antibacterial activity against vancomycin-resistant Enterococcus faecium OEF65 assessed as reduction in bacterial growth incubated for 24 hrs; format: functional
[15] = test system: Acinetobacter baumannii; assay: Antibacterial activity against Acinetobacter baumannii NCTC 19606 assessed as log reduction in colony forming units at MIC measured after 6 hrs by time kill assay; format: functional
Outline: (§2)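 Time-kill in Mueller-Hinton 2 broth. Inoculum was a 1/1000 dilution of a 16 h overnight culture, about 10^6 CFU/mL, 10 mL per tube. Arms were each agent alone at ×1 MIC, or the combination at ×1 MIC plus ×0.5 MIC partner. Incubated at 37 °C with continuous agitation for 24 h. Samples taken at 0, 2, 4, 6 and 24 h, serially diluted and plated on IsoSensitest agar for CFU counts.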

[16] = test system: Pseudomonas aeruginosa; assay: Antibacterial activity against Pseudomonas aeruginosa PA14 assessed as reduction in bacterial growth incubated for 24 hrs; format: functional
[17] = test system: Staphylococcus aureus; assay: Synergistic antibacterial activity against Staphylococcus aureus ATCC 25923 assessed as fractional inhibitory concentration index measured after 24 hrs in presence of curcumin by checkerboard assay; format: functional; outline: as §1
[18] = test system: Stenotrophomonas maltophilia; assay: Antibacterial activity against Stenotrophomonas maltophilia SMB07 assessed as reduction in bacterial growth incubated for 24 hrs; format: functional
[19] = test system: Acinetobacter baumannii; assay: Antibacterial activity against Acinetobacter baumannii AB16 harboring OXA-23 clone 2 assessed as reduction in bacterial growth incubated for 24 hrs; format: functional
[20] = test system: Pseudomonas aeruginosa; assay: Antibacterial activity against Pseudomonas aeruginosa ATCC 27853 assessed as log reduction in colony forming units at MIC measured after 6 hrs by time kill assay; format: functional; outline: as §2
[21] = test system: Enterococcus faecalis; assay: Antibacterial activity against Enterococcus faecalis ATCC 29212 assessed as reduction in bacterial growth incubated for 24 hrs; settings: ATCC 29212, 24 h
[22] = test system: Streptococcus pyogenes; assay: Synergistic antibacterial activity against Streptococcus pyogenes SPY3 assessed as fractional inhibitory concentration index measured after 24 hrs in presence of curcumin by checkerboard assay
[23] = test system: Staphylococcus aureus; assay: Antibacterial activity against Staphylococcus aureus ATCC 25923 assessed as reduction in bacterial growth incubated for 24 hrs; format: functional
[24] = test system: Escherichia coli; assay: Antibacterial activity against Escherichia coli NCTC 12241 assessed as reduction in bacterial growth incubated for 24 hrs; format: functional
[25] = test system: Escherichia coli; assay: Antibacterial activity against Escherichia coli NCTC 12241 assessed as reduction in bacterial growth incubated for 24 hrs in presence of curcumin; format: functional
[26] = test system: Staphylococcus aureus; assay: Antibacterial activity against vancomycin-intermediate resistant Staphylococcus aureus Mu50 assessed as reduction in bacterial growth incubated for 24 hrs; format: functional
[27] = test system: Enterococcus faecium; assay: Antibacterial activity against vancomycin-resistant Enterococcus faecium OEF42 assessed as reduction in bacterial growth incubated for 24 hrs; format: functional
[28] = test system: Escherichia coli; assay: Antibacterial activity against Escherichia coli EC204 harboring NDM-1 assessed as reduction in bacterial growth incubated for 24 hrs; format: functional
[29] = test system: Pseudomonas aeruginosa; assay: Antibacterial activity against Pseudomonas aeruginosa ATCC 27853 assessed as reduction in bacterial growth incubated for 24 hrs; format: functional
[30] = test system: Streptococcus pyogenes; assay: Antibacterial activity against Streptococcus pyogenes SPY2 assessed as reduction in bacterial growth incubated for 24 hrs; format: functional
[31] = test system: Staphylococcus aureus; assay: Bactericidal activity against methicillin-resistant Staphylococcus aureus NCTC 12493 assessed as bacterial cell death at 0.5 fold MIC measured after 4 to 6 hrs hrs in presence of polymyxin B at MIC by time kill assay relative to control; format: functional; settings: time 4-6 hrs
Outline: (§3)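 Time-kill in 10 mL Mueller-Hinton 2 broth, 37 °C with continuous agitation, 24 h. Inoculum was a 1/1000 dilution of a 16 h overnight culture, about 10^6 CFU/mL. Single agents at 1× MIC; combination at 1× MIC polymyxin B plus 0.5× MIC curcumin. Samples at 0, 2, 4, 6 and 24 h were serially diluted and plated on IsoSensitest agar for CFU/mL.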

[32] = test system: Staphylococcus aureus; assay: Bactericidal activity against methicillin-resistant Staphylococcus aureus NCTC 12493 assessed as log reduction in colony forming units at 0.5 fold MIC measured after 24 hrs in presence of polymyxin B at MIC by time kill assay; format: functional; outline: as §3
[33] = test system: Stenotrophomonas maltophilia; assay: Antibacterial activity against Stenotrophomonas maltophilia NCTC 10258 assessed as reduction in bacterial growth incubated for 24 hrs in presence of polymyxin B; format: functional
[34] = test system: Pseudomonas aeruginosa; assay: Antibacterial activity against Pseudomonas aeruginosa PA14 assessed as reduction in bacterial growth incubated for 24 hrs in presence of polymyxin B; format: functional
[35] = test system: Streptococcus pyogenes; assay: Antibacterial activity against Streptococcus pyogenes SPY2 assessed as reduction in bacterial growth incubated for 24 hrs in presence of polymyxin B; format: functional
[36] = test system: Enterococcus faecalis; assay: Antibacterial activity against […] Enterococcus faecalis ATCC 29212 assessed as reduction in bacterial growth incubated for 24 hrs in presence of polymyxin B; format: functional
[37] = test system: Pseudomonas aeruginosa; assay: Antibacterial activity against Pseudomonas aeruginosa ATCC 27853 assessed as log reduction in colony forming units at 0.5 fold MIC measured after 24 hrs by time kill assay; format: functional; settings: in the assay text read “1 fold MIC” for “0.5 fold MIC”; outline: as §2

| SMILES | MIC [1] | MIC [2] | MIC [3] | MIC [4] | MIC [5] | MIC [6] | MIC [7] | MIC [9] | MIC [10] | MIC [12] | MIC [13] | MIC [14] | MIC [16] | MIC [18] | MIC [19] | MIC [21] | MIC [23] | MIC [24] | MIC [26] | MIC [27] | other results |
| --- | --- | --- | --- | --- | --- | --- | --- | --- | --- | --- | --- | --- | --- | --- | --- | --- | --- | --- | --- | --- | --- |
| CC[C@H](C)CCCCC(=O)N[C@@H](CCN)C(=O)N[C@H](C(=O)N[C@@H](CCN)C(=O)N[C@H]1CCNC(=O)[C@H]([C@@H](C)O)NC(=O)[C@H](CCN)NC(=O)[C@H](CCN)NC(=O)[C@H](CC(C)C)NC(=O)[C@@H](Cc2ccccc2)NC(=O)[C@H](CCN)NC1=O)[C@@H](C)O.O=S(=O)(O)O | 0.19 µM | 0.19 µM | 98 µM | 0.78 µM | 0.096 µM | 3.1 µM | 0.096 µM | 6.1 µM | 6.1 µM | 0.39 µM | 1.5 µM | 49 µM | 0.78 µM | 1.5 µM | 0.19 µM | 98 µM | 98 µM | 0.048 µM | 98 µM | 98 µM | fractional inhibitory concentration index (FICI) [8]: 0.313; fractional inhibitory concentration index (FICI) [11]: 0.563; Activity [15]: 2 log10CFU/ml; fractional inhibitory concentration index (FICI) [17]: 0.156; Activity [20]: 2 log10CFU/ml; fractional inhibitory concentration index (FICI) [22]: 0.5; MIC [25]: 0.024 µM; MIC [28]: 0.096 µM; MIC [29]: 0.39 µM; MIC [30]: 12.3 µM |
| COc1cc(/C=C/C(=O)CC(=O)/C=C/c2ccc(O)c(OC)c2)ccc1O [CURCUMIN] | 2780 µM (≈ 1020 µg/mL) | 2780 µM (≈ 1020 µg/mL) | 2780 µM (≈ 1020 µg/mL) | 1390 µM (≈ 512 µg/mL) | 2780 µM (≈ 1020 µg/mL) | 174 µM (≈ 64.1 µg/mL) | 1390 µM (≈ 512 µg/mL) | 2780 µM (≈ 1020 µg/mL) | 350 µM (≈ 129 µg/mL) | 2780 µM (≈ 1020 µg/mL) | 2780 µM (≈ 1020 µg/mL) | 174 µM (≈ 64.1 µg/mL) | 1390 µM (≈ 512 µg/mL) | 2780 µM (≈ 1020 µg/mL) | 2780 µM (≈ 1020 µg/mL) | 350 µM (≈ 129 µg/mL) | 2780 µM (≈ 1020 µg/mL) | 2780 µM (≈ 1020 µg/mL) | 2780 µM (≈ 1020 µg/mL) | 350 µM (≈ 129 µg/mL) | Activity [31]: 100%; Activity [32]: >3 log10CFU/ml; MIC [33]: 22 µM; MIC [34]: 22 µM; MIC [35]: 22 µM; MIC [36]: 87 µM; MIC [28]: 2780 µM (≈ 1020 µg/mL); Activity [37]: 2 log10CFU/ml; MIC [29]: 1390 µM (≈ 512 µg/mL); MIC [30]: 174 µM (≈ 64.1 µg/mL) |
